Experiments:
hNTS2 = details: cited from earlier work
hNTS1 = details: read-out: Ki toward hNTS1; cited from earlier work
NTS1 = details: cited from earlier work
NTS2 = NTS2 (Homo sapiens, UniProt O95665); assay: Calcium imaging assay; assay type: cell-based
Outline: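 HT-29 cells grown overnight on glass slides (5 × 10^5 cells, 37 °C, 5% CO2), loaded 30 min in the dark with 100 μM fluo-8 AM, 0.4% pluronic acid and 2.5 mM probenecid in RPMI. Perfused with bicarbonate-glucose buffer (95% O2/5% CO2, pH 7.4, room temperature), washed 10 min. Test compound 10–11 to 10–5 M by rapid perfusion; levocabastine as positive control. Ex 490/Em 514 nm; ΔF/F (%) vs baseline, normalized to levocabastine stimulation; twice in duplicate, 20 cells analysed.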

Chain of NTS2 (O95665 whole entry, the tested form may be a part): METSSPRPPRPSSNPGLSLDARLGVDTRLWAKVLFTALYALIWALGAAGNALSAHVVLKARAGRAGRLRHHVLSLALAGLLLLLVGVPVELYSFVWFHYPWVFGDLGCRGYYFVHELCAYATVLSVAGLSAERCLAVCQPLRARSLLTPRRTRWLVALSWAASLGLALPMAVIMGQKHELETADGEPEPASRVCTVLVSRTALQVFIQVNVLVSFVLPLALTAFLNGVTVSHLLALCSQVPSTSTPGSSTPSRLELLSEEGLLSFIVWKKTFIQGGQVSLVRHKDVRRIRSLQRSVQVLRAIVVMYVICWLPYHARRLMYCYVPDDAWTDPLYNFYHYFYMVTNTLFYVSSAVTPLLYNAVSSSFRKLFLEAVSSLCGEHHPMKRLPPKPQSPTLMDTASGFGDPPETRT

| Molecule | selectivity index hNTS1/hNTS2 (hNTS2) | Ki (hNTS2; read-out: Ki toward hNTS2) [nM] | Ki (hNTS1) [nM] | hypothermic effect (NTS1) | EC50 (NTS2) [nM] |
| --- | --- | --- | --- | --- | --- |
| H-Lys-Lys-Pro-(D)Trp-Ile-TMSAla-OH [JMV 5504] | 423 | 8.5 | 3600 | no hypothermic effect | – |
| C[C@@H]1CN([C@H]2CC[C@](C#N)(c3ccc(F)cc3)CC2)CC[C@]1(C(=O)O)c1ccccc1 [levocabastine] | – | – | – | – | 118 |

From PMC9948202 (ACS Omega, 2023)
